From paper PMC7993281 (Clinical and Translational Science, 2020)

Tests used:
Multiple-ascending dose = type: in vivo, human; conditions: for Tmax: median (range); for CL renal: urine and plasma
In short: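 Oral 30, 100, 300 or 1,000 mg b.i.d. for 7 days in healthy men and women, n = 8 active per dose. Plasma sampled for 12 h on Day 1, at trough on Days 2–6, and up to 72 h after the last dose. Urine collected predose Day 1 and 0–12 h on Day 7. Validated LC-MS/MS. Noncompartmental analysis gave AUCτ, accumulation index and CLR.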

[1] = SAD study tolerability/safety; type: in vivo, human
In short: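 Healthy men aged 18–55 years, single oral doses of 10–2,000 mg, 6 active and 2 placebo per cohort, staggered dosing. Fasted dosing, plus a fed period in the 300 mg cohort after at least 7 days washout. Subjects were confined until 48 h post-dose, with follow-up at 29–34 days. AEs, vital signs, ECG, examination and laboratory tests were summarised descriptively.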

[2] = Cardiodynamic and exposure-response analysis of QT interval; type: in vivo, human
[3] = cited from earlier work
[4] = system: organic cation transporter 2; conditions: in vitro; ref Idorsia Pharmaceuticals Ltd, unpublished data; cited from earlier work
[5] = both, human, plasma, oral, 30 mg
[6] = both, human, plasma, oral, 100 mg
[7] = both, human, plasma, oral, 300 mg
[8] = both, human, plasma, oral, 1000 mg b.i.d.
[9] = SAD, all doses, fasted conditions, 36 subjects

In the case of `CCCCCN1C[C@H](O)[C@@H](O)[C@H](O)[C@@H]1CO` [sinbaglustat, (2S,3R,4R,5S)‐2‐(hydroxymethyl)‐1‐pentylpiperidine‐3,4,5‐triol], the AUC (Multiple-ascending dose; [5]) is reported as 1310 ng·h/mL, the AUC(0-t) (Multiple-ascending dose; [5]) is reported as 1200 ng·h/mL and the Cmax (Multiple-ascending dose; both, human, plasma, oral, 30 mg, Cmax, Day 7, 30 mg b.i.d., geometric mean (95% CI)) is reported as 413 ng/mL. The Tmax (Multiple-ascending dose; both, human, plasma, oral, 30 mg, Day 1, 30 mg b.i.d.) was 0.9 h, the Tmax (Multiple-ascending dose; both, human, plasma, oral, 30 mg, Day 7, 30 mg b.i.d.) was 0.9 h and the AUC (Multiple-ascending dose; [6]) was 4650 ng·h/mL. For the same compound, the AUC(0-t) (Multiple-ascending dose; [6]) was 4480 ng·h/mL, the Cmax (Multiple-ascending dose; both, human, plasma, oral, 100 mg, Cmax, Day 1, 100 mg b.i.d., geometric mean (95% CI)) was 1340 ng/mL and the Cmax (Multiple-ascending dose; both, human, plasma, oral, 100 mg, Cmax, Day 7, 100 mg b.i.d., geometric mean (95% CI)) was 1270 ng/mL. It also gave a Tmax (Multiple-ascending dose; both, human, plasma, oral, 100 mg, Day 1, 100 mg b.i.d.) of 0.9 h, a Tmax (Multiple-ascending dose; both, human, plasma, oral, 100 mg, Day 7, 100 mg b.i.d.) of 1.3 h and an AUC (Multiple-ascending dose; [7]) of 16800 ng·h/mL. The AUC(0-t) (Multiple-ascending dose; [7]) was 15200 ng·h/mL, the Cmax (Multiple-ascending dose; both, human, plasma, oral, 300 mg, Cmax, Day 1, 300 mg b.i.d., geometric mean (95% CI)) was 3760 ng/mL and the Cmax (Multiple-ascending dose; both, human, plasma, oral, 300 mg, Cmax, Day 7, 300 mg b.i.d., geometric mean (95% CI)) was 3990 ng/mL. It also gave a Tmax (Multiple-ascending dose; both, human, plasma, oral, 300 mg, Day 1, 300 mg b.i.d.) of 1.4 h, a Tmax (Multiple-ascending dose; both, human, plasma, oral, 300 mg, Day 7, 300 mg b.i.d.) of 0.9 h and an AUC (Multiple-ascending dose; [8]) of 51200 ng·h/mL. The AUC(0-t) (Multiple-ascending dose; [8]) was 51200 ng·h/mL, the half-life (Multiple-ascending dose; [8]) was 14.7 h and the Cmax (Multiple-ascending dose; both, human, plasma, oral, 1000 mg b.i.d., Cmax, Day 1, 1,000 mg b.i.d., geometric mean (95% CI)) was 10600 ng/mL. The Cmax (Multiple-ascending dose; both, human, plasma, oral, 1000 mg b.i.d., Cmax, Day 7, 1,000 mg b.i.d., geometric mean (95% CI)) was 10400 ng/mL, the Tmax (Multiple-ascending dose; both, human, plasma, oral, 1000 mg b.i.d., Day 1, 1,000 mg b.i.d.) was 1.45 h and the Tmax (Multiple-ascending dose; both, human, plasma, oral, 1000 mg b.i.d., Day 7, 1,000 mg b.i.d.) was 2 h. The CL renal (Multiple-ascending dose; both, human, oral, 30 mg) was 211 mL/min, the CL renal (Multiple-ascending dose; both, human, oral, 100 mg) was 192 mL/min and the CL renal (Multiple-ascending dose; both, human, oral, 300 mg) was 144 mL/min. For the same compound, the CL renal (Multiple-ascending dose; both, human, oral, 1000 mg b.i.d.) was 148 mL/min, the “dose excreted unchanged in urine” value (Multiple-ascending dose; doses ranging from 30 to 1,000 mg b.i.d.) was ~ 50% and the Cmax (Multiple-ascending dose; female, human, plasma, oral, 1000 mg b.i.d., geometric mean Cmax in women, female subjects, 1,000 mg b.i.d. cohort, day 7) was 12000 ng/mL. The “AEs in the 30, 300, and 2,000 mg cohort” value ([1]; SAD) was “No AE was reported”, the “Dizziness (subjects)” value ([1]; SAD 10 mg (n = 6)) was 1 and the “Number of subjects with at least 1 AE” value ([1]; SAD 10 mg (n = 6)) was 1. For the same compound, the “Total number of AEs” value ([1]; SAD 10 mg (n = 6)) was 1, the “Number of subjects with at least 1 AE” value ([1]; SAD 100 mg (n = 6)) was 3 and the “Rash (subjects)” value ([1]; SAD 100 mg (n = 6)) was 1. The “Total number of AEs” value ([1]; SAD 100 mg (n = 6)) was 3, the “AEs under fed conditions” value ([1]; SAD 300 mg fed) was “no AE was reported” and the “Headache (subjects)” value ([1]; SAD 1,000 mg (n = 6)) was 2. The “Nausea (subjects)” value ([1]; SAD 1,000 mg (n = 6)) was 1, the “Number of subjects with at least 1 AE” value ([1]; SAD 1,000 mg (n = 6)) was 3 and the “Palpitations (subjects)” value ([1]; SAD 1,000 mg (n = 6)) was 1. For the same compound, the “Viral upper respiratory tract (subjects)” value ([1]; SAD 1,000 mg (n = 6)) was 1, the “Vomiting (subjects)” value ([1]; SAD 1,000 mg (n = 6)) was 1 and the “subjects reporting AEs (of 36 treated)” value ([1]; SAD, all doses, fasted conditions) was 7. The “subjects reporting AEs” value [1, 9] was 19%, the “total AEs reported” value [1, 9] was 13 and the “serious AEs, severe AEs, AEs leading to discontinuation” value ([1]; whole study (SAD and MAD), up to end‐of‐study) was “No serious AEs, severe AEs, or AEs leading to study or treatment discontinuation occurred”. For the same compound, the “effect on QTcF, HR, PR, and QRS intervals” value ([2]; change‐from‐baseline and placebo‐adjusted change‐from‐baseline) was “no clinically relevant effect”, the “slope of concentration–ΔΔQTcF relationship” value ([2]; linear mixed‐effects model, 90% CI −0.00008 to 0.00056, statistically nonsignificant) was 0.0002 ms per ng/mL and the “treatment effect‐specific intercept” value ([2]; linear mixed‐effects model, nonstatistically significant) was -2.7 ms. For the same compound, the “blood‐brain barrier crossing” value [3] was “crosses the blood‐brain barrier” and the “organic cation transporter 2 interaction” value [4] was “a substrate and an inhibitor”.
